The test system of test [1] is Cysteinyl leukotriene receptor (Cavia porcellus). Kind of test: Ability to inhibit the contraction induced by 8 nM LTE4 on isolated guinea pig tracheal strips at 10 uM dose; % antagonism / % basal tension. The note with it: Trachea.
The species entered for test [2] is Cavia porcellus. The test is described as follows: Ability to inhibit the contraction induced by 8 nM LTE4 on isolated guinea pig tracheal strips at 5 uM dose; % antagonism / % basal tension. It counts as functional, Trachea. The method in brief:
(§1)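 Guinea pig tracheal spirals were held at 2 g resting tension and stabilized for 60 min, with bath changes every 15 min. Tissues received two 10-min challenges with 8 nM LTE4, each followed by a 60-min wash. Test compound was then added for 10 min, noting any resting-tension change, before a third LTE4 challenge. % inhibition = (2nd−3rd)/2nd×100, corrected for paired vehicle tissue. Significance was tested by paired t test (p<0.05).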

For test [3], the species on record is Cavia porcellus. Kind of test: Ability to inhibit the contraction induced by 8 nM LTE4 on isolated guinea pig tracheal strips at 1 uM dose; % antagonism / % basal tension. The class given is functional, Trachea. The essentials: as §1
The species named for test [4] is Cavia porcellus. The test is described as follows: Ability to inhibit the contraction induced by 8 nM LTE4 on isolated guinea pig tracheal strips at 10 uM dose; % antagonism / % basal tension, Agonist activity was too great to determine if there was any partial antagonism/100. The note with it: Trachea, filed as agonist. It counts as functional. The method in brief:
as §1

Test [5] is filed under the species Cavia porcellus. Kind of test: Ability to inhibit the contraction induced by 8 nM LTE4 on isolated guinea pig tracheal strips at 3.3 uM dose; % antagonism / % basal tension.
The species named for test [6] is Cavia porcellus. Kind of test: Ability to inhibit the contraction induced by 8 nM LTE4 on isolated guinea pig tracheal strips at 50 uM dose; % antagonism / % basal tension, compound was checked against BaCl2 as agonist at specified concentration/14. It counts as functional, Trachea. The essentials: as §1
The species entered for test [7] is Cavia porcellus. The test is described as follows: Ability to inhibit the contraction induced by 8 nM LTE4 on isolated guinea pig tracheal strips at 4 uM dose; % antagonism / % basal tension. It counts as functional, Trachea.

As for `CCCCCCCc1ccc(C/C=C\[C@@H](SCc2ccc(N)c(C(=O)O)c2)[C@@H](O)CCCC(=O)O)cc1`, in test [1], the Ratio was 68.
As to `CCCCCCCc1ccc(C/C=C\[C@@H](SCc2ccc(C(=O)O)cc2)[C@@H](O)CCCC(=O)O)cc1`, the Ratio in test [1] is 37.
In the case of `CCCCCCCc1ccc(C/C=C\[C@@H](SCc2ccc(C(=O)O)cc2OC)[C@@H](O)CCCC(=O)O)cc1`, the Ratio in the test listed under Cavia porcellus [2] was found to be 31; in test [1], 74.
With `CCCCC/C=C/c1ccc(C/C=C\[C@@H](SCc2ccc(C(=O)O)cc2OC)[C@@H](O)CCCC(=O)O)cc1`, in test [1], the Ratio was 39.
As to `CCCCCCOc1ccccc1C/C=C\[C@@H](SCc1ccc(C(=O)O)cc1OC)[C@@H](O)CCCC(=O)O`, the Ratio in test [1] is 24.
As to `CCCCCCCc1cccc(C/C=C\[C@@H](SCc2ccc(C(=O)O)cc2OC)[C@@H](O)CCCC(=O)O)c1`, the Ratio in the test listed under Cavia porcellus [2] came to 45; in test [1], 52.
On to `CCCCCCCc1ccc(C/C=C\[C@@H](Sc2ccc(NC(C)=O)cc2)[C@@H](O)CCCC(=O)O)cc1`, for which, in test [1], the Ratio turned out to be 4.
Consider `CCCCCCCc1ccc(C/C=C\[C@@H](SCc2ccc(C(=O)O)c(N)c2)[C@@H](O)CCCC(=O)O)cc1`, for which, in test [1], the Ratio was determined as 51.
For `CCCCCc1ccc(C/C=C\[C@@H](SCc2ccc(C(=O)O)cc2OC)[C@@H](O)CCCC(=O)O)cc1`, the Ratio in test [1] is 43.
Regarding `CCCCCCCc1ccc(C/C=C\[C@@H](SCc2cccc(/C=C/C(=O)O)c2)[C@@H](O)CCCC(=O)O)cc1`, in test [1], the Ratio stood at 34.
For `CCCCC/C=C/c1cccc(C/C=C\[C@@H](SCc2ccc(C(=O)O)cc2OC)[C@@H](O)CCCC(=O)O)c1`, the Ratio in test [1] worked out at 57; in the test listed under Cavia porcellus [3], 7.
As for `CCCCCCOc1ccc(C/C=C\[C@@H](SCc2ccc(C(=O)O)cc2OC)[C@@H](O)CCCC(=O)O)cc1`, the Ratio result in the test filed under Cavia porcellus [4] was “Agonist activity was too great to determine if there was any partial antagonism”.
On to `CCCCCCOc1cccc(C/C=C\[C@@H](SCc2ccc(C(=O)O)cc2OC)[C@@H](O)CCCC(=O)O)c1`, for which the Ratio in the test listed under Cavia porcellus [5] came to 32; in test [1] it was 86; in the test filed under Cavia porcellus [6] it was 14.
With `CCCCCCCc1ccc(C/C=C\[C@@H](SCc2ccc(C(=O)O)cc2F)[C@@H](O)CCCC(=O)O)cc1`, the Ratio in test [1] turned out to be 63.
Take `CCCCCCCc1ccc(C/C=C\[C@@H](SCc2ccc(/C=C/C(=O)O)cc2)[C@@H](O)CCCC(=O)O)cc1`: the Ratio in test [1] amounted to 38.
Regarding `CCCc1c(OCC(O)COc2ccc3c(=O)cc(C(=O)O)oc3c2CCC)ccc(C(C)=O)c1O` (stereo not drawn) [FPL-55712], in the test listed under Cavia porcellus [7], the Ratio is reported as 62.
For the compound `CCCCCCCc1ccc(C/C=C\[C@@H](Sc2ccc(Cl)c(Cl)c2)[C@@H](O)CCCC(=O)O)cc1`, the Ratio in test [1] is 2.
As for `CCCCCCCc1ccc(C/C=C\[C@@H](SCc2ccc(C(=O)O)cc2N)[C@@H](O)CCCC(=O)O)cc1`, in test [1], the Ratio is 66.
On to `CCCCCCCc1ccc(C/C=C\[C@@H](SCc2cccc(C(=O)O)c2)[C@@H](O)CCCC(=O)O)cc1`, for which the Ratio in the test filed under Cavia porcellus [3] amounted to 16.
Take `CCCCCCCc1ccc(C/C=C\[C@@H](SCc2cc(C(=O)O)ccc2N)[C@@H](O)CCCC(=O)O)cc1`: in test [1], the Ratio amounted to 39.
Take `CCCCCCCc1ccc(C/C=C\[C@@H](SCc2ccccc2C(=O)O)[C@@H](O)CCCC(=O)O)cc1`: the Ratio in test [1] worked out at 39.
On to `CCCCCCCc1ccc(C/C=C\[C@@H](Sc2cccc(N)c2)[C@@H](O)CCCC(=O)O)cc1`, for which, in test [1], the Ratio is 14.
On the same count and under the same terms, under `CCCCCCCc1ccc(C/C=C\[C@@H](SCc2ccc(C(=O)O)cc2[N+](=O)[O-])[C@@H](O)CCCC(=O)O)cc1` stands 24.

The values above are taken from ChEMBL document CHEMBL1124069, “Synthesis and pharmacological characterization of a series of leukotriene analogues with antagonist and agonist activities” (1988).
